According to ChEMBL document CHEMBL1137258 (J Med Chem, 2006):

Key:
RKO [1] = test: Cytotoxicity against proliferating RKOp27 cells after 72 hrs by Alamar Blue assay; format: functional, cell-based; details: Homo sapiens
How it was run: (§1)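 Human colon carcinoma RKOp27 line carrying ponasterone-A-inducible p27kip1. Induction gives G1-arrested cells, and uninduced cells stay proliferating. Viability was read as metabolic activity by Alamar Blue. IC50 values are the mean ± SD of two independent experiments, each with quadruplicate samples per concentration.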

RKO [2] = test: Cytotoxicity against cell cycle arrested RKOp27 cells after 72 hrs by alamar blue assay; format: functional, cell-based; details: Homo sapiens; how it was run: as §1
Tubulin = Tubulin (Bos taurus, UniProt Q6B856+Q862L2+Q862F3); test: Inhibition of MAP containing bovine brain tubulin polymerization; format: functional
Tubulin (Bos taurus) = test: Inhibition of [3H]colchicine binding to beta tubulin
RKO [3] = test: Cytotoxicity against RKOp27 cells at 30 uM after 72 hrs by alamar blue assay; format: functional, cell-based; details: Homo sapiens

| IC50 (Tubulin) [µM] | IC50 (Tubulin (Bos taurus)) [µM] | Compound | IC50 (RKO [1]) [µM] | IC50 (RKO [2]) [µM] | Activity (RKO [3]) |
| --- | --- | --- | --- | --- | --- |
|  |  | COc1cc2c(c(OC)c1OC)-c1ccc(OC)c(=O)cc1[C@@H](NC(C)=O)CC2 [COLCHICINE] | 0.016 | > 5 |  |
|  |  | COc1cc([C@@H]2c3cc4c(cc3[C@H](O)[C@H]3COC(=O)[C@H]23)OCO4)cc(OC)c1OC [PODOFILOX] | 0.029 | > 0.5 |  |
|  |  | Cc1nccn1-c1csc(Nc2ccc(S(N)(=O)=O)cc2)n1 | 49 | > 100 |  |
| 1.2 | 1.25 | Cc1nc2ccccc2n1-c1csc(Nc2ccc(Br)cc2)n1 | 0.09 | 60 |  |
|  |  | Cc1nc2ccccc2n1-c1csc(Nc2ccc(S(N)(=O)=O)cc2)n1 | 45 | 95 |  |
| 1.25 | 0.75 | COc1ccc(Nc2nc(-n3c(C)nc4ccccc43)cs2)cc1 | 0.025 | 52.5 |  |
|  | 4 | Cc1cn(-c2csc(Nc3ccc(Br)cc3)n2)c(C)n1 | 0.4 | 45 |  |
|  |  | Cc1nccn1-c1csc(Nc2ccccc2)n1 | 32.5 | > 100 |  |
|  | 8 | COc1ccc(Nc2nc(-n3ccnc3C)cs2)cc1 | 1.6 | > 100 |  |
|  |  | c1ccc(Nc2nc(-n3cnc4ccccc43)cs2)cc1 | > 100 | > 100 |  |
|  |  | COc1cccc(Nc2nc(-n3ccnc3C)cs2)c1 | 22.5 | > 100 |  |
|  |  | Cc1nccn1-c1csc(Nc2ccc(Br)cc2)n1 | 30 | > 100 | Not toxic |
|  |  | c1ccc(Nc2nc(-n3ccnc3)cs2)cc1 | > 100 | > 100 |  |
|  |  | Cc1nc2ccccc2n1-c1csc(Nc2cccc(Br)c2)n1 | 36 | 85 |  |
|  |  | COc1cccc(Nc2nc(-n3c(C)nc4ccccc43)cs2)c1 | 40 | 60 |  |
|  | 7.5 | COc1ccc(Nc2nc(-n3cc(C)nc3C)cs2)cc1 | 0.25 | > 100 |  |
|  |  | COc1ccc(Nc2nc(-n3ccnc3)cs2)cc1 | > 100 | > 100 |  |
|  |  | COc1cccc(Nc2nc(-n3cc(C)nc3C)cs2)c1 | 22.5 | 60 |  |
|  |  | COc1ccc(Nc2nc(-n3cnc4ccccc43)cs2)cc1 | > 100 | > 100 |  |
|  |  | Cc1cn(-c2csc(Nc3cccc(Br)c3)n2)c(C)n1 | > 100 | > 100 |  |
|  | 100 | Brc1ccc(Nc2nc(-n3cnc4ccccc43)cs2)cc1 | > 100 | > 100 |  |
|  | 1 | Cc1nc(C)c(-c2csc(Nc3ccc(Br)cc3)n2)s1 | 0.7 | 30 |  |
|  |  | Cc1nc2ccccc2n1-c1csc(Nc2ccccc2)n1 | 40 | 50 |  |
| 3 | 0.75 | Cc1ccc(Nc2nc(-n3ccnc3C)cs2)cc1 | 0.45 | > 100 |  |
|  | 6.25 | Cc1ccc(Nc2nc(-n3cc(C)nc3C)cs2)cc1 | 0.2 | > 100 |  |
|  |  | Cc1nccn1-c1csc(Nc2cccc(Br)c2)n1 | > 100 | > 100 |  |
